Assays:
Type in all cases: functional
Oryctolagus cuniculus [1] = species on record: Oryctolagus cuniculus; assay: Inhibitory selectivity for Phenylephrine (PE) and Potassium (K+) induced contraction on rabbit renal artery
Oryctolagus cuniculus [2] = species on record: Oryctolagus cuniculus; assay: Inhibition of contraction induced by caffeine on rabbit renal artery; set-up: concentration or dose not given beside the values
Method in brief: (§1)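 Male New Zealand White rabbit left renal artery rings (2.5–3 mm) in Krebs' solution at 37 °C, gassed 95% O2/5% CO2, 3 g preload, 90 min equilibration, isometric tension. Three matched control contractions to caffeine 10 mM, then caffeine contractions repeated at 20 min with each rising test concentration until maximal inhibition. IC50 by linear regression; five to nine preparations.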

Oryctolagus cuniculus [3] = species on record: Oryctolagus cuniculus; assay: Concentration which inhibits 50% of contraction induced by caffeine on rabbit renal artery; method in brief: as §1
Oryctolagus cuniculus [4] = species on record: Oryctolagus cuniculus; assay: Concentration which inhibits 50% of contraction induced by potassium on rabbit renal artery
Method in brief: (§2)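 Endothelium-denuded arterial rings, with denudation confirmed by no acetylcholine (1 μM) relaxation of tissue precontracted with phenylephrine 0.1 μM. After reproducible 40 mM K+ responses, sustained tonic contraction to K+ 40 mM or phenylephrine 5 μM. Test compound added cumulatively until maximal relaxation.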

Oryctolagus cuniculus [5] = species on record: Oryctolagus cuniculus; assay: Concentration which inhibits 50% of contraction induced by phenylephrine on rabbit renal artery; method in brief: as §2
Oryctolagus cuniculus [6] = species on record: Oryctolagus cuniculus; assay: Inhibition of contraction induced by phenylephrine on rabbit renal artery; method in brief: as §2
Oryctolagus cuniculus [7] = species on record: Oryctolagus cuniculus; assay: Inhibition of contraction induced by potassium on rabbit renal artery; method in brief: as §2
Oryctolagus cuniculus [8] = species on record: Oryctolagus cuniculus; assay: 50% inhibition of contraction induced by potassium on rabbit renal artery; method in brief: as §2

Row | SMILES | IC50 ratio (Oryctolagus cuniculus [1]) | Inhibition (Oryctolagus cuniculus [2]) [%] | IC50 (Oryctolagus cuniculus [3]) [µM] | IC50 (Oryctolagus cuniculus [4]) [µM] | IC50 (Oryctolagus cuniculus [5]) [µM] | Inhibition (Oryctolagus cuniculus [6]) [%] | Inhibition (Oryctolagus cuniculus [7]) [%] | Inhibition (Oryctolagus cuniculus [8]) [%]
1 | Fc1ccc(N2CCN(CCCC3CN(Cc4ccccc4)c4ccccc4O3)CC2)cc1 (centres undefined) | 0.06 | 0 | > 30 | 76.5 |  |  |  | 
2 | COc1ccc(CCNCC2CN(C)c3ccccc3O2)cc1OC (centres undefined) | 0.36 | 46 | > 30 | 57.4 | 20.9 |  |  | 
3 | COc1ccc(CCN(C)CCCC2Oc3cc4c(cc3NC2=O)OCCO4)cc1OC (centres undefined) | 7.3 | 0 | > 30 | 2.2 | 14.6 |  |  | 
4 | Fc1ccc(C(OCCNCCCC2CN(Cc3ccccc3)c3ccccc3O2)c2ccc(F)cc2)cc1 (centres undefined) |  | 5 | > 30 | > 100 | > 100 | 12 | 26 | 
5 | CN(CCOC(c1ccc(F)cc1)c1ccc(F)cc1)CC1CNc2ccccc2O1 (centres undefined) |  | 23 | > 30 |  |  |  |  | 
6 | COc1ccc(CCNCCCC2CNc3ccccc3O2)cc1OC (centres undefined) |  | 16 | > 30 | > 100 | 100 | 49 | 30 | 
7 | COc1ccc(CCNCCC2CN(C)c3ccccc3O2)cc1OC (centres undefined) | 0.26 |  | 21.8 | 44.7 | 11.8 |  |  | 
8 | O=C(c1ccccc1)N1CC(CCCN2CCN(c3ccc(F)cc3)CC2)Oc2ccccc21 (centres undefined) | 0.15 | 8 | > 30 | 19 | 2.8 |  |  | 
9 | Fc1ccc(N2CCN(CC3CN(Cc4ccccc4)c4ccccc4O3)CC2)cc1 (centres undefined) | 0.21 | 2 | > 30 | 52.4 | 10.9 |  |  | 
10 | COc1ccc(CCNCCC2CN(S(=O)(=O)c3cccc4ccccc34)c3ccccc3O2)cc1OC (centres undefined) | 10.1 | 46 | > 30 | 8.3 | 83.7 |  |  | 
11 | COc1ccc(CCN(C)CCC2CN(Cc3ccccc3)c3ccccc3O2)cc1OC (centres undefined) | 4.1 | 37 | > 30 | 7.9 | 32.6 |  |  | 
12 | Fc1ccc(N2CCN(CCCC3CNc4ccccc4O3)CC2)cc1 (centres undefined) | 0.29 | 22 | > 30 | 11 | 3.2 |  |  | 
13 | COc1ccc(CCNCCC2CN(Cc3ccc(OC)c(OC)c3)c3ccccc3O2)cc1OC (centres undefined) | 2.2 | 57 | 30 | 15.1 | 33.7 |  |  | 
14 | COc1ccc(CCNCCCC2CN(C(=O)c3ccccc3)c3ccccc3O2)cc1OC (centres undefined) | 1.5 |  | 30 | 8.4 | 12.6 |  |  | 
15 | O=C1Nc2cc3c(cc2OC1CCCN1CCN(c2ccc(F)cc2)CC1)OCCO3 (centres undefined) | 0.009 | 22 | > 30 | 45.3 | 0.43 |  |  | 
16 | COc1ccc(CCNCC2CNc3ccccc3O2)cc1OC (centres undefined) |  | 26 | > 30 |  |  |  |  | 
17 | COc1ccc(CCN(CCCC2Oc3cc4c(cc3NC2=O)OCCO4)Cc2ccccc2)cc1OC (centres undefined) | >=1 | 0 | > 30 | ≥ 100 | 100 | 47 | 41 | 
18 | COc1ccc(CCNCCCC2CN(Cc3ccccc3)c3ccccc3O2)cc1OC (centres undefined) | 2.1 |  | 11.8 | 10.2 | 21.6 |  |  | 
19 | COc1ccc(CCNCCCC2Oc3cc4c(cc3NC2=O)OCCO4)cc1OC (centres undefined) |  | 0 | > 30 | > 100 | 14.2 |  | 38 | 
20 | COc1ccc(CCNCC2CN(Cc3ccccc3)c3ccccc3O2)cc1OC (centres undefined) | 1.2 | 48 | > 30 | 9.4 | 11.4 |  |  | 
21 | CN1CC(CN2CCN(c3ccc(F)cc3)CC2)Oc2ccccc21 (centres undefined) | 0.06 | 32 | > 30 | 23.1 | 1.4 |  |  | 
22 | Fc1ccc(C(OCCNCC2CN(Cc3ccccc3)c3ccccc3O2)c2ccc(F)cc2)cc1 (centres undefined) | 5.3 | 5 | > 30 | 17.6 | 93.3 |  |  | 
23 | COc1ccc(CCNCCCCC2CN(Cc3ccccc3)c3ccccc3O2)cc1OC (centres undefined) | 5 |  | 13.9 | 8.6 | 43.1 |  |  | 
24 | Fc1ccc(C(OCCNCC2CNc3ccccc3O2)c2ccc(F)cc2)cc1 (centres undefined) |  |  | 26.3 | 74.8 |  |  |  | 
25 | COc1ccc(CCNCCC2CN(S(=O)(=O)c3cccc4cnccc34)c3ccccc3O2)cc1OC (centres undefined) | 1.8 | 23 | > 30 | 7.3 | 13.3 |  |  | 
26 | COc1ccc(CCNCCC2CN(Cc3ccccc3)c3ccccc3O2)cc1OC (centres undefined) | 2.3 |  | 12.3 | 4.4 | 10.1 |  |  | 
27 | COc1ccc(CCNCCC2CNc3ccccc3O2)cc1OC (centres undefined) |  | 26 | > 30 | > 100 | 42 |  |  | 25
28 | Fc1ccc(N2CCN(CC3CNc4ccccc4O3)CC2)cc1 (centres undefined) | 0.07 | 9 | > 30 | 24.7 | 1.6 |  |  | 

Source: ChEMBL document CHEMBL1131582, “New substituted 1,4-benzoxazine derivatives with potential intracellular calcium activity” (J Med Chem, 1998)
